A short description of this series: Toxicity liver stage against HepG2, at 10uM. In kind it is cell-based. Further details: test concentration 10 uM, cell line HepG2-A16-CD81EGFP. The following applies: human, HepG2-A16-CD81EGFP cells; read-out: INHIBITION
The method in brief: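 Uninfected HepG2-A16-CD81EGFP cells, 3 × 10^3 per well, 1536-well, plated on prespotted compound at 10 μM final, parasite-free screening media added to match infected plates; puromycin 10 μM positive, DMSO 0.5% negative; run in parallel with 48 h PbLuc assay at 37 °C, 5% CO2; viability by CellTiter-Glo luminescence, normalized to controls.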
For `O=C1c2cccnc2OC(CN2CCOCC2)CN1Cc1cccs1` (stereo unspecified), the cytotoxicity at 10 µM is -3.35%.

Turning to `COc1ccc(CN2CC(O)CN(C(=O)OCC(C)C)CC2=O)cc1` (stereo unspecified), the cytotoxicity at 10 µM was -7.34%.

Turning to `Cc1cc(C)n2c(CCCNS(=O)(=O)c3ccc(F)cc3)nnc2n1`, the cytotoxicity at 10 µM amounted to 2.38%.

For `O=C(c1ccc(Cl)s1)N1CC(c2nc(-c3ccc[nH]c3=O)no2)C1`, the cytotoxicity at 10 µM is -1.26%. For the compound `CN1CCN([C@@H]2CCN(C(N)=O)[C@H]2Cc2ccccc2)CC1`, the cytotoxicity at 10 µM stood at 2.41%. With `CCO[C@@H]1CC[C@H]2[C@H]1OCCN2S(=O)(=O)c1cn(C)cn1`, the cytotoxicity at 10 µM is 5.59%. Under `O=C1CC2(CCN(c3nncs3)C2)CN1c1cncnc1` (stereo unspecified) stands -0.376%.

Take `Cc1nnc(N2C[C@H](C(=O)NCc3ccco3)[C@@H]3CCO[C@@H]3C2)s1`: the cytotoxicity at 10 µM came out at 8.5%. As to `Cc1ccc(C(=O)N2C[C@@H]3COC[C@]3(COCc3cccnc3)C2)cn1`, the cytotoxicity at 10 µM stood at 0.719%. As for `Cc1ccc(N2N=C(C(=O)NCC3CC3)S(=O)(=O)c3cccnc32)cc1`, the cytotoxicity at 10 µM came out at 6.72%.

Take `O=C(Cn1nc(Br)nc1Br)N1CCOCC1`: the cytotoxicity at 10 µM is -1.14%.

For the compound `O=C1CC(N2CCN(c3ccccc3O)CC2)C(=O)N1Cc1cccs1` (stereo unspecified), the cytotoxicity at 10 µM was -0.872%. Regarding `COCCNC(=O)Cn1cc2c(n1)c(C)nn2C`, the cytotoxicity at 10 µM is 4.6%. The value for `CN(C)C(=O)CN1CCC(c2c(C(N)=O)sc3ncccc23)C1` (stereo unspecified) was 8.42%. On to `CS(=O)(=O)c1cc(Cl)cnc1C1CCN(C(=O)C2CC2)CC1`, for which the cytotoxicity at 10 µM came to 8.21%.

Take `Cc1ncsc1CN1CCOC(C)(C(N)=O)C1` (stereo unspecified): the cytotoxicity at 10 µM came out at 0.267%. For the compound `C[C@@H]1CN(c2nc(O)cc(Cc3ccccc3F)n2)C[C@H](C)O1`, the cytotoxicity at 10 µM turned out to be 5.31%. The value for `CC(C)(C)c1ccc2c(c1)CCN2C(=O)c1[nH]c(=O)[nH]c(=O)c1N` was 7.22%. Under `Brc1cnc(NCCCOCC2CCOCC2)nc1` stands 16.8%. The value for `Cc1ccccc1C(O)CNC(=O)Cc1ccc(F)cc1` (stereo unspecified) was 5.8%. For the compound `COCCN(Cc1noc(-c2ccc(OC)cc2)n1)C1CC1`, the cytotoxicity at 10 µM was 5.69%.

As for `CCn1c(=O)n(CCC(=O)N(C)Cc2ccc(C)o2)c2ccccc21`, the cytotoxicity at 10 µM was -2.42%. For the compound `Cn1c(CO)nnc1SCc1c(F)cccc1Br`, the cytotoxicity at 10 µM is -41.2%. Regarding `O=C(c1ccc(Cl)cn1)N1CCC(COCc2ccccc2)C1` (stereo unspecified), the cytotoxicity at 10 µM was 5.88%. Take `CC(C)Oc1ccc(CNC(=O)c2cc(C(N)=O)cs2)cc1F`: the cytotoxicity at 10 µM came to 12.6%. As to `CCOc1ccccc1C(CC(=O)N(C)C)NC(C)=O` (stereo unspecified), the cytotoxicity at 10 µM was -4.67%. Under `CNC(=O)CN1CCCC1c1ccccc1Br` (stereo unspecified) stands -2.22%; under `CC(C)c1nc(CSc2nnc(Cn3cncn3)o2)cs1`, 3.19%; under `O=C(CCc1ccco1)Nc1ccc(Br)cn1`, 81.2%. With `Cc1cc(CSc2nc(=O)ccn2C(C)C)no1`, the cytotoxicity at 10 µM is 14.9%.

With `CC(C)(C)OC(=O)N1CSC[C@@H]1C(=O)NCc1ccc(C#N)cc1`, the cytotoxicity at 10 µM was found to be 11.6%. For the compound `Cc1cc2ncc(C(C)NCc3cccnc3)c(C)n2n1` (stereo unspecified), the cytotoxicity at 10 µM is -0.0764%. In the case of `CN1CCCC(N(C)S(=O)(=O)c2cccc3ncccc23)C1` (stereo unspecified), the cytotoxicity at 10 µM is -6.46%. Under `Cc1ccc(-c2noc(C(C)(C)NS(C)(=O)=O)n2)cc1F` stands 2.77%.

As for `c1ccc2[nH]c(C3CCN(Cc4noc(C5CC5)n4)CC3)cc2c1`, the cytotoxicity at 10 µM turned out to be 7.67%. As for `Cc1nc2c(c(=O)[nH]1)CCN(C(=O)c1[nH]nc3c1CC(C)CC3)C2` (stereo unspecified), the cytotoxicity at 10 µM was determined as 13.4%. Under `CCc1ccc2ncn(Cc3ncc[nH]3)c(=O)c2c1` stands 11.1%; under `NC(=O)c1cnc2n1CCN(C(=O)c1ccc(Cn3cccc3)cc1)C2`, -1.5%. The value for `COCC(=O)N1CCCN(C(=O)C2Cc3ccccc3CN2C)CC1` (stereo unspecified) was 4.28%; that for `CC(C)c1cc(CN(C)C(=O)CN2CCCCC2=O)no1` was 8.01%. Under `CN(C)c1cnn(CC(=O)N2CCCCCC2)c(=O)c1` stands -10.6%. As for `CCc1cc(N(C)CCC(O)c2ccccc2)n2nccc2n1` (stereo unspecified), the cytotoxicity at 10 µM is -1.14%. The value for `CNc1cc(C)nc(-c2cc(NC3CCNCC3)nc3[nH]ccc23)n1` was -2.98%.

In the case of `COCCN1CCC(CN(CC2CCCO2)C(=O)Cn2cccn2)CC1` (stereo unspecified), the cytotoxicity at 10 µM is -3.79%. The value for `CCc1nc(N2CCC3(CCC(=O)N(Cc4ccncc4)C3)CC2)no1` was 7.1%. As to `CCn1ncnc1CN1CCC(CNC(=O)c2cccc(C)n2)C1` (stereo unspecified), the cytotoxicity at 10 µM was 8.57%. In the case of `CC(C)(C)C(=O)NCCNc1cc(N2CCCC2)ncn1`, the cytotoxicity at 10 µM was -43%. Under `Cn1nc2c(c1NC(=O)c1ccc(C3CCCN3C3CCC3)s1)CCC2` (stereo unspecified) stands -5.08%.

With `CN(Cc1cscn1)C1CCCN(c2cccnn2)C1` (stereo unspecified), the cytotoxicity at 10 µM was -3.69%.

Consider `Cc1cnn(CC2CCCCN2Cc2ncc(C(C)(C)C)o2)c1` (stereo unspecified), for which the cytotoxicity at 10 µM was -3.44%. On to `CC(C)c1nn(C)c(N(C)C)c1CNC(C)c1ccccc1F` (stereo unspecified), for which the cytotoxicity at 10 µM is -2.97%. As to `Cc1ccc(CN(Cc2nc3c(cnn3C)c(=O)[nH]2)C2CC2)o1`, the cytotoxicity at 10 µM was -1.92%. Regarding `N#Cc1cccc(C(=O)N2CCC(Nc3cccnn3)CC2)c1`, the cytotoxicity at 10 µM was -5.17%. The value for `CC(C)c1n[nH]c(C2CN(C(=O)c3ncoc3C(C)C)CCO2)n1` (stereo unspecified) was -7.22%. For the compound `CC(C)c1noc(C(C)N2CCN(Cc3cccnc3)CC2)n1` (stereo unspecified), the cytotoxicity at 10 µM was -5.44%. As for `CC(c1cccc(Cl)c1)N(C)Cc1nc2c(cnn2C)c(=O)[nH]1` (stereo unspecified), the cytotoxicity at 10 µM was -10.5%. The value for `Cc1cc(C)n(CC2CCCN2C(=O)c2cccn3ccnc23)n1` (stereo unspecified) was -7.45%. The value for `CCCN(CCC)C(=O)CN(C)C1CCc2ccccc21` (stereo unspecified) was -6.63%. The value for `Cc1nc(C2CCCN2C(=O)c2csc3c2CCCC3)no1` (stereo unspecified) was -10.3%. With `Cc1cc(C2CCCN2C(=O)c2cc3c(s2)CCC3)no1` (stereo unspecified), the cytotoxicity at 10 µM is -11%. Under `COc1cccc(C2CCCN2CCCNS(C)(=O)=O)c1` (stereo unspecified) stands -2%; under `Cc1nc(C)n(CC2CCCN2Cc2cn3cc(Cl)ccc3n2)n1` (stereo unspecified), -16.7%; under `COc1ccc(S(=O)(=O)N2CCc3ccc(F)cc32)cc1C(=O)O`, -11.4%.

With `Cc1cccc(CNC(C)c2ccc(OCC(=O)NC3CC3)cc2)c1` (stereo unspecified), the cytotoxicity at 10 µM is -10%. On to `c1ccc(-n2ccc(CN3CCCC(Cn4cncn4)C3)n2)cc1` (stereo unspecified), for which the cytotoxicity at 10 µM is -16%. With `Cc1ccc(-c2nc(CN3CCN(CC(=O)N(C)C)CC3)cs2)o1`, the cytotoxicity at 10 µM was -22%. `Cc1nc(C)n(CC2CCCCN2CC(=O)Nc2cc(C)on2)n1` (stereo unspecified): the cytotoxicity at 10 µM came out at 2.67%. Under `CC(C)COCCCNC(=O)NCC(O)c1cccc(F)c1` (stereo unspecified) stands -3.1%; under `COc1ncccc1CNC(=O)Nc1ccc(N(C)C)nc1`, -4.38%. For the compound `CN1CCC/C1=N\S(=O)(=O)c1ccc(NC(=O)c2ccc(Cl)cc2)cc1`, the cytotoxicity at 10 µM is -0.383%. On to `O=C(c1cccc(CNS(=O)(=O)c2ccc(F)cc2)c1)N1CCCC1`, for which the cytotoxicity at 10 µM was -8.57%.

Regarding `CCC(CC)C(=O)NCCc1ccn(-c2ccccc2)n1`, the cytotoxicity at 10 µM is -8.8%. For the compound `CC(Cn1cccn1)NC(=O)NCc1ccoc1` (stereo unspecified), the cytotoxicity at 10 µM came to 8.59%. As to `CC(C)N(Cc1cccc(Cl)c1)Cc1nc2c(cnn2C)c(=O)[nH]1`, the cytotoxicity at 10 µM is 1.97%. On to `O=C(CCc1cscn1)N1CCCC(c2ccn[nH]2)C1` (stereo unspecified), for which the cytotoxicity at 10 µM was -9.14%. The value for `Cc1ccc(CNC(=O)NCc2cccnc2N(C)C)s1` was -4.15%; that for `CCc1nnc2n1CCN(C(=O)C(C)COCc1ccccc1)C2` (stereo unspecified) was -9.46%; that for `CC(C)c1nc(C2CCCN2Cc2ccn(C)c(=O)c2)no1` (stereo unspecified) was -12.2%. As for `CCOc1cc(CNC(=O)N2CCC(Cc3cnn(C)c3)C2)ccn1` (stereo unspecified), the cytotoxicity at 10 µM was -8.29%.

On to `CC(C)c1ccc(C(O)Cn2c(=O)c(C#N)cn(C3CC3)c2=O)cc1` (stereo unspecified), for which the cytotoxicity at 10 µM was -11.5%.

For the compound `CCc1nc(CN2CCCN(C(=O)C(C)COC)CC2)cs1` (stereo unspecified), the cytotoxicity at 10 µM was -0.884%.

On to `CN(CCNC(=O)NCc1ccncc1)C1CCCC1`, for which the cytotoxicity at 10 µM is -2.95%. On to `Cc1cc(CN(C)C(=O)c2ccc(F)cc2Br)no1`, for which the cytotoxicity at 10 µM was found to be 0.864%. Take `CNC(=O)C1(N2CCC[C@H]2C(=O)NC2CCOCC2)CCOCC1`: the cytotoxicity at 10 µM was found to be 0.705%. In the case of `Cn1cc(CN2CCC(F)(F)C3(CCN(c4cccnc4)C3)C2)cn1` (stereo unspecified), the cytotoxicity at 10 µM amounted to 3.89%. The value for `COCCN1C[C@@H]2[C@@H](OC)CCN(Cc3ccc(C)o3)[C@@H]2C1` was -4.42%; that for `COc1ncccc1C(=O)N1CC[C@H]2C[C@H](c3nnc(C)[nH]3)O[C@@H]2C1` was 2.4%; that for `COCCN1CCC2(C1)c1ccccc1S(=O)(=O)N2Cc1ccccc1` (stereo unspecified) was 10.5%. Under `CN(C)CC(=O)N1CCC2(CCc3cc(-c4cccnc4)ccc32)CC1` stands 4.01%. Take `COc1ccc(CN2CCC3(CC2)CC(c2cccnc2)CO3)cc1` (stereo unspecified): the cytotoxicity at 10 µM was -0.259%. As for `Cn1cc2c(n1)C(CNCc1ccco1)OCC2` (stereo unspecified), the cytotoxicity at 10 µM is -1.54%. In the case of `CN(Cc1ccco1)[C@@H]1CN(Cc2ccco2)[C@@H]2CCCO[C@H]12`, the cytotoxicity at 10 µM came to 1.41%. As for `COCCN1C(=O)CCC12CCC(NCc1ccc(OC)cc1)CC2` (stereo unspecified), the cytotoxicity at 10 µM came out at 11.5%. The value for `Cc1ccoc1C1=NNC(=CN2CCn3c(nnc3C(C)C)C2)O1` was -13.1%. The value for `COCC(=O)NCC1CCC(c2ccnc3ncnn23)CC1` (stereo unspecified) was 1.36%; that for `O=C(Cn1ccc(=O)cc1)N1C[C@@H]2CC[C@H]1CN(c1ncccn1)C2` was 4.52%.

Values taken from ChEMBL document CHEMBL4513216, “Probing the Open Global Health Chemical Diversity Library for Multistage-Active Starting Points for Next-Generation Antimalarials” (ACS Infect Dis, 2020).
